# IMP-1 inh-1: inhibitors of Pseudomonas aeruginosa IMP-1 metallo-beta-lactamase; AID 1556; inhibition, % at 5.6 µM; 290,000 tested, 0.45% active; purified IMP-1, nitrocefin hydrolysis, epi-absorbance fluorescence;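 active means inhibition above the mean plus 3 SD of all compounds in the same screening run, cut at about 4.5% in these data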
#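 System – purified recombinant IMP-1 beta-lactamase · Input – IMP-1 dispensed at 0.2 nM · Timing – 15 min preincubation plus 25 min reaction at 25 °C · Signal – Epi-absorbance fluorescence, 480 nm excitation, 530 nm emission · Measure – percent IMP-1 inhibition derived from blank-referenced optical density · Controls – Enzyme-plus-DMSO low control, enzyme-free DMSO high control · Replication – singlicate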
# PolyA inh: inhibitors of polyadenylation in S. cerevisiae; S. cerevisiae SKY197-pL101 polyadenylation reporter, beta-gal luminescence; efflux-impaired pdr1/pdr3 knockout yeast; score 100 = 6 SD above DMSO; activity score, % at 12 µM; 300,000 tested, 0.02% active; AID 1875;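 active means lowest replicate activity score at least 50, where 100 means six control SD above control mean; inconclusive means lowest score under 50 but half or more replicates reach 50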;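 further: yeast exposed to compound for 9 h at 30 °C; higher score means more reporter readthrough which indicates perturbed polyadenylation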
# proCasp3 act: activators of human procaspase-3. P42574. recombinant procaspase-3 D3A, Ac-DEVD-pNA absorbance 405 nm. activation, % at 8.5 µM. 330,000 tested, 0.11% active. AID 463141;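 active means activation above the mean of all tested compounds plus 3 SD, cut at about 21% in these data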
#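 System: Procaspase-3 D3A mutant. Medium: Zinc-free 300 mM NaCl, 50 mM HEPES, 0.01% Triton X-100. Schedule: 1 h preincubation plus 2 h reaction at 25 °C. Measured by: 405 nm absorbance of p-nitroaniline, reads at 0 and 120 min. Read-out: percent activation relative to control range.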
# Neddylation inh: inhibitors of human cullin neddylation; AID 651699; 360,000 tested, 0.58% active; TR-FRET cullin neddylation, biochemical; P61081+Q13564; calls only at 25 µM; in the data active means inhibition above about 36%
# Target sequence (P61081 whole entry, looked up): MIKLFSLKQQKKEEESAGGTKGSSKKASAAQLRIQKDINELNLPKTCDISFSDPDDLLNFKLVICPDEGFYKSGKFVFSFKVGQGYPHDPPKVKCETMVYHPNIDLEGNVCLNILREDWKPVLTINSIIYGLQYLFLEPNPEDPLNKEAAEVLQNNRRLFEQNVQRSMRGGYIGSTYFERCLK
# Target sequence (Q13564 whole entry, looked up): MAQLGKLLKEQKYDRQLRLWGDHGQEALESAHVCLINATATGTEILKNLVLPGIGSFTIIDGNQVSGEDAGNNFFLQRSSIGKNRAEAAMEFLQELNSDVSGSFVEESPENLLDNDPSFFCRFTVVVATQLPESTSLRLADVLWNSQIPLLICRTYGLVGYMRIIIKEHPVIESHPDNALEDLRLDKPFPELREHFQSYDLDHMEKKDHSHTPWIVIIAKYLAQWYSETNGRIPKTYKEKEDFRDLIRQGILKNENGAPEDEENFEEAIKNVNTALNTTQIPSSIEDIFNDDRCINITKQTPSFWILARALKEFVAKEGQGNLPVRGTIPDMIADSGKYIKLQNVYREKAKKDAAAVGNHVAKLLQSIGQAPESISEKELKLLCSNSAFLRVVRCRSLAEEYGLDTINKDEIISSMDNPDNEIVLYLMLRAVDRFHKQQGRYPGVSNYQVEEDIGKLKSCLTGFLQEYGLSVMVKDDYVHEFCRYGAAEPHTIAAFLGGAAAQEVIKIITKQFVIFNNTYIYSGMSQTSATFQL
# VIM-2 inhibitor: inhibitors of Pseudomonas aeruginosa VIM-2 metallo-beta-lactamase | purified VIM-2, nitrocefin hydrolysis, epi-absorbance fluorescence | inhibition, % at 5.6 µM | 290,000 tested, 0.89% active;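 active means inhibition above the mean of all tested compounds plus 3 SD, cutoff set per screening run, cut at about 7.5% in these data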;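 further: red hydrolysis product quenches plate fluorescence so inhibitors raise well fluorescence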
# proCasp7 act: activates human procaspase-7, counter-screen for procaspase-3 activators | P55210 | recombinant procaspase-7, Ac-DEVD-pNA absorbance 405 nm; D23A/D198A/D206A triple mutant, cannot self-cleave; scale: DMSO 0, 5 µM enzyme 100 | activation, % at 8.5 µM | 330,000 tested, 0.093% active;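 active means percent activation above the screen-wide mean plus 3 SD, cut at about 25% in these data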
#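 Test system: Procaspase-7 triple mutant (PC-7 D3A). Also added: Ac-DEVD-pNA substrate, 400 µM as added. Schedule: 1 h enzyme–compound preincubation and 2 h substrate reaction, both 25 °C. Signal: p-Nitroaniline absorbance at 405 nm, read at 0 and 120 min. Control set: low DMSO alone, high DMSO plus 5 µM PC-7.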
# IMP-1 inh-2: blocks IMP-1 metallo-beta-lactamase in VIM-2 selectivity screen; shares compounds with VIM-2 inhibitor; purified IMP-1, nitrocefin hydrolysis, epi-absorbance fluorescence; inhibition, % at 5.6 µM; 1,300 tested, under 10 active; call rule not given here
# VIM-2 FRET inh: counter-screen for VIM-2 inhibitors: epi-absorbance artifacts via FRET. inhibition, % at 5.6 µM. purified VIM-2, CCF2 FRET substrate hydrolysis. shares compounds with VIM-2 inhibitor. 1,300 tested, 23% active;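 active means inhibition above the mean of all tested compounds plus 3 SD, cut at about 19% in these data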
# TEM-1 counter: TEM-1 inhibition, counter-screen for VIM-2 inhibitors | inhibition, % at 5.6 µM | AID 1866 | Purified TEM-1, nitrocefin hydrolysis, epi-absorbance fluorescence | 1,300 tested, 3% active | shares compounds with VIM-2 inhibitor;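 active means inhibition above that campaign's mean inhibition plus 3 SD, cut at about 0.46% in these data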
# VIM-2 inh conf: confirmation of P. aeruginosa VIM-2 metallo-beta-lactamase inhibitors; shares compounds with VIM-2 inhibitor; purified VIM-2, nitrocefin hydrolysis, epi-absorbance; inhibition, % at 5.6 µM; 1,300 tested, 96% active; AID 2187;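 active means inhibition of the VIM-2 beta-lactamase enzyme above about 11% from the earlier first-round screen, limit read from the data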
# A number is an active result; n = inactive; u = inconclusive; x = no result given. In the library only some 1.7% were active in any assay of this set; here they are far more common.
SMILES,IMP-1 inh-1,PolyA inh,proCasp3 act,Neddylation inh,VIM-2 inhibitor,proCasp7 act,IMP-1 inh-2,VIM-2 FRET inh,TEM-1 counter,VIM-2 inh conf
COc1ccc(CNc2oc(-c3cccc4ccccc34)nc2C#N)cc1,n,n,n,x,n,n,x,x,x,x
Cc1c(OCC(=O)NCCCN2CCCC2=O)ccc2c3c(c(=O)oc12)CCC3,n,n,n,n,22.6,n,n,n,n,29.0
Oc1c(Cl)cc(Cl)cc1C=Nc1ccc(N2CCOCC2)cc1,n,n,n,n,n,n,x,x,x,x
Cc1nc(NCc2cccnc2)c2c3c(sc2n1)CCCC3,n,n,n,n,15.3,n,n,n,n,31.0
COC(=O)c1cc(N=CC2=C(O)CC(C)(C)CC2=O)cc(C(=O)OC)c1,n,n,n,n,n,n,x,x,x,x
O=C1/C(=C/c2ccccn2)SC(=S)N1c1ccc(O)cc1,n,n,n,n,n,n,x,x,x,x
CN(C)S(=O)(=O)c1cccc(NC(=S)NN=C(Cc2ccccc2)Cc2ccccc2)c1,n,n,n,n,15.4,n,n,n,n,n
CC(Oc1cc2oc(=O)c3c(c2cc1Cl)CCC3)C(=O)NCCN1CCOCC1 (stereo unspecified),n,n,n,n,13,n,n,n,n,23
CCc1cc(=O)oc2c(C)c(OCC(=O)NCCCN3CCOCC3)ccc12,n,n,n,n,n,n,x,x,x,x
COc1ccc2c(CC(=O)NNC(=O)c3ccc(O)cc3)coc2c1,x,x,n,n,x,n,x,x,x,x
Cc1nc(SCCCSc2n[nH]c(C)n2)n[nH]1,n,n,n,n,n,n,x,x,x,x
CC(O)CNc1ccc(-c2n[nH]c(=O)c3ccccc23)cc1[N+](=O)[O-] (stereo unspecified),n,n,n,n,20,n,n,n,n,34
Cc1cc(C)n(-c2nc(SCC(=O)O)c3c4c(sc3n2)COC(C)(C)C4)n1,n,n,n,n,14.7,n,n,38.7,n,22.5
COc1ccc(N(C)S(=O)(=O)c2cccc(C(=O)OC(C)C(=O)NC3CCCCC3C)c2)cc1 (stereo unspecified),x,n,n,n,x,n,x,x,x,x
CN1CCN(c2nc(-c3ccccc3O)nc3ccccc23)CC1,n,n,n,n,13.9,n,n,n,n,18.1
CC(=O)NCc1nnc2c3ccccc3c(-c3ccccc3)nn12,n,n,n,n,22,n,n,n,n,33
Cc1cc(=O)oc2c3c(cc(OCC(=O)N[C@@H](Cc4ccccc4)C(=O)O)c12)OC(C)(C)CC3,n,n,n,x,22,n,n,40,n,25
CN(C)S(=O)(=O)c1cccc(NC(=S)N/N=C/C2CC=CCC2)c1 (stereo unspecified),n,n,n,n,70.8,n,n,83.4,n,76.3
Cn1c(=O)n(C)c2cc(/C=N/N=C3/NC(=O)C(CC(=O)O)S3)ccc21 (stereo unspecified),n,n,n,n,22.0,n,n,n,n,36.5
CCCCN(CC)CCCNC(=O)c1cc2c(=O)n(CC)c3ccccc3c2s1,n,n,n,x,12,n,n,n,n,22
CN1CCc2c(sc(NC(=O)c3cc(Cl)sc3Cl)c2C(N)=O)C1,n,n,n,n,14,n,n,n,n,21
CCOC(=O)c1cnc(-n2nc(C)cc2C)nc1NCc1ccc2c(c1)OCO2,n,n,n,n,57.7,n,n,n,1.6,88.6
CC(=O)NC(=C(Cl)Cl)S(=O)(=O)c1ccccc1,n,n,n,n,n,n,x,x,x,x
CCCc1cc(NCCCn2ccnc2)n2nc(C)c(-c3ccccc3)c2n1,n,n,n,x,26,n,n,n,n,47
